According to PubChem BioAssay:
Calls of active or inactive are those of the source.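 How the source made its calls, unless noted: active means potentiation averaged over duplicate wells exceeding buffer-only control mean by more than 3 SD; inactive means the rest.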

These compounds were tested against Potassium voltage-gated channel subfamily KQT member 1 (Homo sapiens) (UniProt P51787) (assay: KCNQ1 potassium channel potentiators, confirmation, FluxOR thallium flux, CHO cells, duplicates (AID 493007;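 on outcome: cells depolarized by a potassium plus thallium sulfate stimulus after compound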)). Conditions: KCNQ1 cell line, FluxOR thallium flux fluorescence, at 10 µM; hits give high values, % of reference activator effect, buffer zero.
Chain of Potassium voltage-gated channel subfamily KQT member 1 (Homo sapiens) (P51787 whole entry, looked up): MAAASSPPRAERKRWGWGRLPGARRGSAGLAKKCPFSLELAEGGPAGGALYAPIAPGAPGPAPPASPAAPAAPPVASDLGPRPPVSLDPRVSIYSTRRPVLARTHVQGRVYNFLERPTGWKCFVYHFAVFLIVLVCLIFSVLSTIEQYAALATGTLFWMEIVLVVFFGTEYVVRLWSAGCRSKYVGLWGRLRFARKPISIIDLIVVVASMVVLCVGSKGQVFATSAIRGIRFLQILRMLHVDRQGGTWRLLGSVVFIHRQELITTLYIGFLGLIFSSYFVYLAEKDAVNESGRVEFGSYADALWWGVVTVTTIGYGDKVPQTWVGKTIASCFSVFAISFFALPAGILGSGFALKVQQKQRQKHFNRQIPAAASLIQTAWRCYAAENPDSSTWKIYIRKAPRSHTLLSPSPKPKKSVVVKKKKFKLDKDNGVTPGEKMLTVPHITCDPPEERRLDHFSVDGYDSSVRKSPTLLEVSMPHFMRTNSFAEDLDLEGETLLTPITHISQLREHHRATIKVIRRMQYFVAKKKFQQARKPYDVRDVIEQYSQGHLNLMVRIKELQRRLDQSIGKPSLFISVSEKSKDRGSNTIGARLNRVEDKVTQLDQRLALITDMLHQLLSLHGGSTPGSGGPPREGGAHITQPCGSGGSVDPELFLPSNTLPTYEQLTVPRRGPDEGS
Method in brief: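 Material: KCNQ1-expressing CHO cell line; Incubation: FluxOR dye loading 90 min, compound exposure 20 min, room temperature; Detection: FluxOR Tl+ flux fluorescence, 10 s baseline plus 110 s recording; Read-out: percent activation between buffer and R-L3 responses; Control set: buffer-only wells as 0% and R-L3 activator as 100%; Replication: duplicate wells per compound.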

outcome, inactive:
CCCCCCCN1N=C(C)C(C(=O)c2ccccc2)C1=O (stereo not given)
O=C(Cc1cccs1)N=Nc1c(O)[nH]c2ccc(Br)cc12
CSc1ccc(/C=N/NC(=O)c2cccs2)cc1
COc1cc(CNCc2ccccn2)ccc1OCc1c(Cl)cccc1Cl
COc1cc(C2NC(=O)NC(O)(C(F)(F)F)C2C(C)=O)cc(OC)c1OC (stereo not given)
CN=C1c2cc3cc(OC)ccc3n2CCN1Cc1ccccc1
O=C(CN1C(=O)COc2ccccc21)N(Cc1cccnc1)Cc1cccc(F)c1
O=C(NC(=S)N1CCN(c2ccccc2)CC1)c1c(F)cccc1F
COc1ccc2c(c1)cc(C)c1nnc(SCC(=O)N3CCN(C(=O)c4ccco4)CC3)n12
O=C(CNC(=O)c1sc2ccccc2c1Cl)OCc1ccccc1
CCc1nnc(NC(=O)CCC(=O)N2CCN(C3CCCCC3)CC2)s1
CCC1=NN(C(=O)c2ccc(Br)cc2)C(O)(c2ccccc2)C1 (stereo not given)
CCCCC(Nc1ncnc2ccccc12)C(=O)O (stereo not given)
CCn1c(O)c(N=NC2=NC(=O)CS2)c2ccccc21
CCC1(c2ccccc2)NC(=O)N(CC(=O)Nc2ccccc2C(=O)N2CCCCC2)C1=O (stereo not given)
Cc1ccc(NC2=C(NC(=O)c3ccccc3)C(=O)c3ccccc3C2=O)cc1Cl
Cc1c(CCC(=O)N2CCC[C@H]2C(=O)O)c(=O)oc2c(C)c3oc4c(c3cc12)CCCC4
O=C(CCN1CCCCCC1)Nc1ccc(F)cc1

potentiation, active:
COC(=O)C1=NN(C(=O)c2ccc(Cl)cc2)C(O)(c2ccccc2)C1 (stereo not given) 150%
CCc1cc2c(=O)n(CCC(C)C)c(=S)[nH]c2s1 228%
Oc1c(Br)cc(Br)cc1/C=N/c1nc2c(s1)CCCC2 22%
CC(C)c1ccc(NC(=O)C2CC(=O)N=C(N)S2)cc1 (stereo not given) 41.5%
CCc1ccc(/C=C/C(=O)c2cc(Br)ccc(=O)c2O)cc1 140%
O=C(CCC1CCN(C(=O)c2cncs2)CC1)Nc1ccccc1 164%
Cc1ccc2nc(NC(=S)NC(=O)c3cccs3)sc2c1 66%
Cc1ccc(C(C#N)c2ccc3c(C(F)(F)F)cc(C(F)(F)F)nc3n2)cc1 (stereo not given) 114%
Cc1ccccc1NC(=S)NC(=O)c1cc(-c2ccccc2)nc2ccccc12 53%
CCOc1ncccc1C(=O)OCc1ccc(C#N)cc1 114%
S=c1nc(C2CCCCC2)n(-c2ccccc2)[nH]1 117%
O=c1c(O)c(-c2ccc3c(c2)OCO3)oc2ccccc12 41.5%
Cc1ccc(-c2csc3nc[nH]c(=S)c23)cc1 124%
O=C(NC(=S)N1CCN(Cc2ccc3c(c2)OCO3)CC1)c1ccc(Cl)cc1 86%
CCOC(=O)c1sc(NC(=O)c2ccncc2)nc1C 54%
CC(C)n1cc(NC(=O)c2cc(-c3ccccc3)on2)cn1 35.5%
NC(=S)n1[nH]c(-c2ccc([N+](=O)[O-])cc2)c(N=Nc2cccc(Cl)c2)c1=O 34.5%
Cc1ccc(OCC(=O)NNC(=O)C(=O)NC(C)(C)C)cc1 43%
CCCCN(CCCC)c1ccc(C(=O)c2ccccc2C(=O)O)c(O)c1 51.5%
O=C(Nc1nnc(-c2ccc(Cl)cc2)o1)c1ccccc1Br 86.5%
CC1CCc2c(sc3[nH]c(=S)n(C)c(=O)c23)C1 (stereo not given) 254%
COc1ccc(-n2cc(CNC3CCN(C)CC3)c(-c3cccc(F)c3)n2)cc1 31%

Each compound was assayed against Potassium voltage-gated channel subfamily KQT member 2 (Rattus norvegicus) (UniProt O88943) (assay: rat KCNQ2 channel potentiation, selectivity assay for KCNQ1 potentiator project, KCNQ2-CHO-K1 cells (AID 493009;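 active means mean duplicate potentiation above the buffer control mean plus 5 SD of buffer wells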;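 further: assay conditions were tuned for KCNQ1 rather than KCNQ2 modulators; signal is max minus min fluorescence divided by baseline after thallium stimulus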)). Conditions: FluxOR thallium flux fluorescence, at 10 µM; hits give high values, scaled: buffer 0, activator control 100.
Chain of Potassium voltage-gated channel subfamily KQT member 2 (Rattus norvegicus) (O88943 whole entry, looked up): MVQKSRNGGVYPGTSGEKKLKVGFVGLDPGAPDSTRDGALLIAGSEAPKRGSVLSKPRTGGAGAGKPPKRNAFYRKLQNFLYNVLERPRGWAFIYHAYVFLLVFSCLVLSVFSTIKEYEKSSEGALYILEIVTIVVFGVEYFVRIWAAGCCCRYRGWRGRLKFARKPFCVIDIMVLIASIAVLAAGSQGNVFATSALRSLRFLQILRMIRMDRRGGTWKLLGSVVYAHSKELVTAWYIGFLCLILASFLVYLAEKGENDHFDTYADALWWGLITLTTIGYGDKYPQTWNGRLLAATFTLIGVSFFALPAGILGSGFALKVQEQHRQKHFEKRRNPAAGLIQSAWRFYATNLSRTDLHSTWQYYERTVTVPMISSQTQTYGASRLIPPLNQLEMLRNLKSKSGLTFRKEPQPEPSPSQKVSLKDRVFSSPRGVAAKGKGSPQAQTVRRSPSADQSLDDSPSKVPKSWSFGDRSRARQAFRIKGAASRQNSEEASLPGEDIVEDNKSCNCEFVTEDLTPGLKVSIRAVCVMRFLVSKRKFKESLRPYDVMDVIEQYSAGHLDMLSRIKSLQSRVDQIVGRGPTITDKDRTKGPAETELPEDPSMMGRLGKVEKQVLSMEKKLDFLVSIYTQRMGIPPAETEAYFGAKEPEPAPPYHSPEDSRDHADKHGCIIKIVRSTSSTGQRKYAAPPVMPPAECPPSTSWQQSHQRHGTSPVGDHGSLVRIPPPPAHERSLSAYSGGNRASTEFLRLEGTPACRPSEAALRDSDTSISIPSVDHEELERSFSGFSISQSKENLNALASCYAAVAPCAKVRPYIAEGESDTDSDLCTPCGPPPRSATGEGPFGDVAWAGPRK

outcome, inactive:
CCCCCCCN1N=C(C)C(C(=O)c2ccccc2)C1=O (stereo not given)
O=C(Cc1cccs1)N=Nc1c(O)[nH]c2ccc(Br)cc12
CSc1ccc(/C=N/NC(=O)c2cccs2)cc1
Oc1c(Br)cc(Br)cc1/C=N/c1nc2c(s1)CCCC2
COc1cc(CNCc2ccccn2)ccc1OCc1c(Cl)cccc1Cl
COc1cc(C2NC(=O)NC(O)(C(F)(F)F)C2C(C)=O)cc(OC)c1OC (stereo not given)
CN=C1c2cc3cc(OC)ccc3n2CCN1Cc1ccccc1
O=C(CN1C(=O)COc2ccccc21)N(Cc1cccnc1)Cc1cccc(F)c1
O=C(NC(=S)N1CCN(c2ccccc2)CC1)c1c(F)cccc1F
COc1ccc2c(c1)cc(C)c1nnc(SCC(=O)N3CCN(C(=O)c4ccco4)CC3)n12
O=C(CNC(=O)c1sc2ccccc2c1Cl)OCc1ccccc1
CCc1nnc(NC(=O)CCC(=O)N2CCN(C3CCCCC3)CC2)s1
CCC1=NN(C(=O)c2ccc(Br)cc2)C(O)(c2ccccc2)C1 (stereo not given)
CCCCC(Nc1ncnc2ccccc12)C(=O)O (stereo not given)
CCC1(c2ccccc2)NC(=O)N(CC(=O)Nc2ccccc2C(=O)N2CCCCC2)C1=O (stereo not given)
Cc1ccc(NC2=C(NC(=O)c3ccccc3)C(=O)c3ccccc3C2=O)cc1Cl
Cc1c(CCC(=O)N2CCC[C@H]2C(=O)O)c(=O)oc2c(C)c3oc4c(c3cc12)CCCC4
O=C(CCN1CCCCCC1)Nc1ccc(F)cc1
COc1ccc(-n2cc(CNC3CCN(C)CC3)c(-c3cccc(F)c3)n2)cc1

potentiation, active:
COC(=O)C1=NN(C(=O)c2ccc(Cl)cc2)C(O)(c2ccccc2)C1 (stereo not given) 392%
CCc1cc2c(=O)n(CCC(C)C)c(=S)[nH]c2s1 499%
CC(C)c1ccc(NC(=O)C2CC(=O)N=C(N)S2)cc1 (stereo not given) 227%
CCc1ccc(/C=C/C(=O)c2cc(Br)ccc(=O)c2O)cc1 296%
O=C(CCC1CCN(C(=O)c2cncs2)CC1)Nc1ccccc1 464%
Cc1ccc2nc(NC(=S)NC(=O)c3cccs3)sc2c1 158%
Cc1ccc(C(C#N)c2ccc3c(C(F)(F)F)cc(C(F)(F)F)nc3n2)cc1 (stereo not given) 222%
Cc1ccccc1NC(=S)NC(=O)c1cc(-c2ccccc2)nc2ccccc12 158%
CCOc1ncccc1C(=O)OCc1ccc(C#N)cc1 392%
S=c1nc(C2CCCCC2)n(-c2ccccc2)[nH]1 362%
O=c1c(O)c(-c2ccc3c(c2)OCO3)oc2ccccc12 162%
Cc1ccc(-c2csc3nc[nH]c(=S)c23)cc1 300%
O=C(NC(=S)N1CCN(Cc2ccc3c(c2)OCO3)CC1)c1ccc(Cl)cc1 298%
CCOC(=O)c1sc(NC(=O)c2ccncc2)nc1C 166%
CC(C)n1cc(NC(=O)c2cc(-c3ccccc3)on2)cn1 236%
NC(=S)n1[nH]c(-c2ccc([N+](=O)[O-])cc2)c(N=Nc2cccc(Cl)c2)c1=O 179%
Cc1ccc(OCC(=O)NNC(=O)C(=O)NC(C)(C)C)cc1 176%
CCCCN(CCCC)c1ccc(C(=O)c2ccccc2C(=O)O)c(O)c1 182%
O=C(Nc1nnc(-c2ccc(Cl)cc2)o1)c1ccccc1Br 234%
CC1CCc2c(sc3[nH]c(=S)n(C)c(=O)c23)C1 (stereo not given) 552%
CCn1c(O)c(N=NC2=NC(=O)CS2)c2ccccc21 145%
